An excerpt weighted towards active compounds, which were near 2.7% of everything screened.
S100A4 MyoIIA = blocks human S100A4 binding to myosin IIA peptide; P26447; S100A4/TAMRA-MyoIIA peptide fluorescence polarization; actives 0.14% (n = 360,000); inhibition, % at 10.7 µM;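 active means mean inhibition of at least 70% across replicates, with every replicate also reaching that level; inconclusive means mean inhibition reaches 70% but some replicates fall short; inactive means mean inhibition below 70%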
Target sequence (P26447 whole entry, looked up): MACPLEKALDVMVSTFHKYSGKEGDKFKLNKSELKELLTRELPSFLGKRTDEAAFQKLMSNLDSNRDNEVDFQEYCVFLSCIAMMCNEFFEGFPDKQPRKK
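Assay system: human S100A4 monomer with TAMRA-labelled myosin IIA peptide / Buffer or medium: Calcium-containing HEPES buffer, pH 7.2 / Reagent: TAMRA-labelled myosin IIA heavy-chain peptide probe, 5 nM / Compound: one dose per compound / Timing: polarization read 5 min after assay mix addition, stable 5–60 min / Benchmarks: neutral control DMSO, positive control TFP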
MLL AF4-AF9 inh = MLL-AF4/AF9 protein interaction inhibition | AID 651704 | P42568 | actives 0.47% (n = 350,000) | inhibition, % at 10 µM | AlphaScreen, biotin-AF4 peptide binding to FLAG-AF9;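 active means every replicate reaching a set inhibition limit, whatever the replicate mean, cut at about 25% in these data; inconclusive means mean inhibition reaches that limit but some replicates miss it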;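 further: 0% = plate neutral control median and 100% = total signal loss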
CaV13 FRET inh = Primary screen for inhibitors of IQ motif and Ca2+-dependent inactivation inhibitor domain binding in CACNA1D, Förster resonance energy transfer in living cells, …; HEK cells, CFP/YFP FRET ICDI-IQ, plate reader, 10 min; percent FRET-ratio fall versus neutral wells; inhibition, % at 12.3 µM; actives 0.098% (n = 340,000); AID 743397;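 active means mean replicate inhibition of at least 30% and at least 1% of replicates passing that level; inconclusive means only one of the two criteria is met; inactive means neither criterion is met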;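 further: 0% = median of the neutral control wells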
DENV2 CPE rescue = protects cells from dengue virus 2 cytopathic effect. actives 1.7% (n = 350,000). AID 651640. DENV2-infected cells, cytopathic effect rescue, plate reader. CPE inhibition, % at 9.99 µM; in the data active means CPE inhibition above about 20%, passing the limit was not always enough; inconclusive means no clear call, values can overlap the other calls; tested in BHK-21 cells;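 further: 0% = median of neutral control wells and 100% = median of positive control wells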
SIRT5 block = sirtuin-5 (human) deacylase inhibition | Q9NXA8 | Purified SirT5, succinyl-peptide AMC, trypsin-coupled fluorescence | inhibition, % at 15 µM | actives 1.1% (n = 330,000) | AID 652115; in the data active means inhibition above about 15%; inconclusive means no clear call, values can overlap the other calls
Target sequence (Q9NXA8 whole entry, looked up): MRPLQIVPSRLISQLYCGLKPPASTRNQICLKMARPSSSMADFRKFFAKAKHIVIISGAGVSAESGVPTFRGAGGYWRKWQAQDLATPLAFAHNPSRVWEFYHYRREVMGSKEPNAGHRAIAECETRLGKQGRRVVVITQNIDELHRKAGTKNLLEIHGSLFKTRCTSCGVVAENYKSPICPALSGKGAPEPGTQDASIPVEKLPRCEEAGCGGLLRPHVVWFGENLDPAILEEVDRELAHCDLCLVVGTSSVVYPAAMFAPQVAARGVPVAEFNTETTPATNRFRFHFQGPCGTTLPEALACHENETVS
Starred values were filed as active, the others as inactive; u = inconclusive; x = no result given; + = active, no number; ! = a repeat was not active.

SMILES	S100A4 MyoIIA	MLL AF4-AF9 inh	CaV13 FRET inh	DENV2 CPE rescue	SIRT5 block
COC(=O)C(CC#Cc1ccc2c(c1)[C@]1(C(=O)N2)[C@H](C(=O)NC[C@H](O)c2ccccc2)[C@H]2C(=O)O[C@H](c3ccccc3)[C@H](c3ccccc3)N2[C@@H]1c1ccccc1OCCO)C(=O)OC	-4.1	-3.8	x	13.1	19.4*
C[C@H]1CN([C@@H](C)CO)C(=O)c2cc(Br)cnc2O[C@H]1CN(C)C(=O)c1ccccc1F	138.8*	-2.4	x	u	4.7
CCc1nc2ccc(C(=O)Nc3cc(-c4ccccc4)ccc3OC)cn2c1N(CCN(C)C)CC1CC1	1.5	29.8*	-10.1	-0.6	-2.0
COCCCNc1oc(-c2ccccc2F)nc1C#N	-6.8	0.5	-11.3	25.3*	x
O=C1c2ccccc2S(=O)(=O)c2cc(N3CCC(C(=O)N4CCCCC4)CC3)ccc21	-5.4	-7.0	+	-2.1	x
CO[C@H]1CN(C)C(=O)c2cc(NS(C)(=O)=O)ccc2OC[C@@H](C)N(C(=O)CN(C)C)C[C@@H]1C	-1.7	-1.2	x	-2.0	-4.6
COCC(=O)Nc1ccc2c(c1)C(=O)N(C)C[C@H](OC)[C@H](C)CN(CC1CCCCC1)[C@H](C)CO2	-6.3	2.7	x	-2.8	-0.4
CCC(=O)N/C(N)=N/c1nc(C)c2cc(C)c(C)cc2n1	23.9	0.4	-4.3	-5.0	17.6*
COc1ccc(S(=O)(=O)N(C)C[C@H]2Oc3ccc(NC(=O)CCCCCC(=O)Nc4ccccc4N)cc3CC(=O)N([C@@H](C)CO)C[C@H]2C)cc1	-1.4	-1.4	x	-2.1	2.3
O=C(COc1ccc(Cc2ccccc2)cc1)c1ccc(F)cc1	-0.7	-2.7	-2.0	11.0	16.0*
COc1cccc(C#Cc2ccc3c(c2)O[C@@H](CN(C)C)[C@H](C)CN([C@H](C)CO)S3(=O)=O)c1	8.8	12.0	x	-3.0	-0.2
O=S(=O)(N[C@@H]1CC[C@@H](CCn2cc(-c3cccnc3)nn2)O[C@H]1CO)c1ccccc1	6.8	-0.5	x	16.7	16.3*
O=C(C[C@@H]1CC[C@@H]2[C@H](COC[C@H](O)CN2CC2CCOCC2)O1)N1CCOCC1	0.3	-7.3	x	102.4*	2.1
CCNC(=O)OC[C@H]1O[C@H](C#Cc2ccc(C(C)(C)C)cc2)C=C[C@H]1OC(C)=O	-3.5	-2.6	-5.3	-12.9	x
CCC(=O)Nc1ccc2c(c1)OC[C@@H](C)N(C(=O)c1ccccn1)C[C@@H](C)[C@H](OC)CN(C)C2=O	-67.6	0.2	x	25.8*	1.0
CCCCNC(=O)C1(C)CCN1C(=O)c1cc(-c2cccs2)oc1C (configuration not stated)	-3.4	2.1	-6.1	32.8*	x
O=C(NCC[C@@H]1CC[C@H](NS(=O)(=O)Cc2ccccc2)[C@@H](CO)O1)C1CCC1	x	-3.4	x	x	x
COc1ccccc1S(=O)(=O)N(C)C[C@@H]1Oc2cc(C#CCC3CCCC3)ccc2S(=O)(=O)N([C@H](C)CO)C[C@@H]1C	-8.0	0.5	x	-1.9	0.4
O=C(c1ccc(F)cc1)N1CC(=O)N2[C@@H](CO)[C@@H](c3ccc(-c4ccccc4)cc3)[C@@H]2C1	-11.2	-1.0	x	5.6	2.0
O=C(C1CCCC1)N1CC2(C1)[C@H](c1ccccc1)[C@H](CO)N2Cc1nccs1	3.1	-0.4	x	u	17.5*
COc1ccc(CN(C)C[C@@H]2OCCCC[C@H](C)Oc3ccc(NC(=O)Nc4ccc(C(F)(F)F)cc4)cc3C(=O)N([C@H](C)CO)C[C@@H]2C)cc1	-8.8	7.6	x	-3.6	6.0
COc1ccc2c3c(n(C)c2c1)[C@H](CO)N(Cc1ccc2c(c1)OCO2)CC31CCN(C(C)=O)CC1	-1.5	0.5	x	5.0	-1.8
CC1CCN(S(=O)(=O)c2ccc(C(=O)N(C)C3CCS(=O)(=O)C3)cc2)CC1 (configuration not stated)	-14.8	-0.3	-4.9	-5.9	24.9*
C/C=C/c1ccc([C@H]2[C@@H](CO)N3C(=O)CN(C(=O)c4cccc(F)c4)C[C@@H]23)cc1	3.5	-4.1	x	33.3*	-0.5
O=C(C1CCOCC1)N1CC(=O)N2[C@H](CO)[C@H](c3ccc(-c4ccccc4F)cc3)[C@H]2C1	-3.8	-0.4	x	4.5	12.3
SMILES	S100A4 MyoIIA	MLL AF4-AF9 inh	CaV13 FRET inh	DENV2 CPE rescue	SIRT5 block
CN1OC[C@@H]2CN(Cc3cc(Cl)cc(Cl)c3)[C@H](c3cccc(-c4ccc(C#N)cc4)c3)C[C@@H]21	2.0	3.4	-6.2	24.1*	-5.1
Cc1ccc(S(=O)(=O)Nc2ccc3c(c2)CC(=O)N([C@@H](C)CO)C[C@@H](C)[C@H](CN(C)S(=O)(=O)c2ccc(Cl)cc2)O3)cc1	x	x	x	48.6*	x
CCCNC(=O)N1CC(=O)N2[C@H](C1)[C@H](c1ccc(C#Cc3cccc(OC)c3)cc1)[C@@H]2CO	9.0	0.5	x	-5.4	-0.4
COc1ccccc1-c1ccc2n(c1=O)C[C@H]1[C@H](CO)[C@@H](C(=O)N[C@H](C)c3ccccc3)[C@@H]2N1C	13.3	-1.1	x	74.0*	-5.4
CC(OC(=O)C1CC(=O)N(Cc2ccco2)C1)C(=O)Nc1cccc(C#N)c1 (configuration not stated)	2.0	3.8	-6.5	20.7*	-2.8
CCOC(=O)C1CCN(c2c(C(=O)c3ccccc3)cnc3ccc(Cl)cc23)CC1	-2.7	7.9	7.0	33.6*	x
C[C@@H]1CCCCO[C@H](CN(C)C(=O)c2ccccc2)[C@H](C)CN([C@@H](C)CO)C(=O)c2cc(NS(C)(=O)=O)ccc2O1	13.1	-1.6	x	0.8	-3.1
CC(C)CC#Cc1ccc([C@@H]2[C@H]3CN(C(=O)Nc4cc(F)ccc4F)CC(=O)N3[C@H]2CO)cc1	-6.1	0.8	x	-4.7	16.6*
COc1ccccc1C(=O)N1CCN(Cc2c[nH]c3ccccc23)CC1	2.0	-4.7	-17.6	-1.8	-4.2
CC(C)(C(=O)N1CCC1(C)C(=O)NS(=O)(=O)c1cccc(F)c1)c1ccccc1 (configuration not stated)	-7.0	1.0	-5.7	0.2	-0.7
C[C@H](CO)N1C[C@H](C)[C@@H](CN(C)S(=O)(=O)c2ccc(F)cc2)Oc2c(NC(=O)CCCCCC(=O)Nc3ccccc3N)cccc2C1=O	-1.4	-1.4	x	-14.8	-0.7
Cc1ccc(S(=O)(=O)Nc2ccc3c(c2)C(=O)N([C@@H](C)CO)C[C@@H](C)[C@H](CN(C)C(=O)Nc2ccc(C(F)(F)F)cc2)OCCCC[C@@H](C)O3)cc1	0.3	-4.3	x	u	0.6
O=C(COC(=O)c1ccc([N+](=O)[O-])s1)Nc1cccc(S(=O)(=O)NC2=NCCCCC2)c1	-0.9	-27.0	-4.0	-0.2	26.2*
C[C@@H]1CN([C@H](C)CO)C(=O)Cc2cc(NC(=O)NC3CCCCC3)ccc2O[C@H]1CN(C)CC1CCCCC1	-4.0	-3.3	x	24.9*	0.6
COc1ccc(NC(=O)N(C)C[C@H]2Oc3cc(-c4ccc(C)cc4)ccc3S(=O)(=O)N([C@H](C)CO)C[C@H]2C)cc1	4.5	1.4	x	9.4	-1.6
CS(=O)(=O)N1CC(=O)N2[C@H](C1)[C@@H](c1ccc(C#Cc3ccccc3)cc1)[C@@H]2CO	3.1	-2.7	x	-2.8	1.9
